Experimental data as given in ChEMBL document CHEMBL4145448, “Broad activity of diphenyleneiodonium analogues against Mycobacterium tuberculosis, malaria parasites and bacterial pathogens” (Eur J Med Chem, 2018).
In brackets after ≈: the same amount, converted by molar mass.

Key:
[1] = Cytotoxicity against human HepG2 cells after 24 hrs in presence of 1% FBS by resazurin dye based assay; assay type: cell-based
Method in brief: (§1)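 HepG2 cells seeded at 4000/well in DMEM with 1% FBS and allowed to attach for 24 h at 37 °C, 5% CO2. Compounds added from 300 to 0.14 µM in 3-fold steps and incubated 24 h. 10 µM resazurin added for 2 h, fluorescence read at ex/em 560/590. Percent viability computed relative to untreated and negative controls, duplicate wells.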

Plasmodium falciparum [2] = test: Growth inhibition of CQ-sensitive GFP-fused Plasmodium falciparum D10 after 90 hrs by ethidium bromide staining based flow cytometry; assay type: functional, organism-based; conditions: D10, 90 h
Method in brief: (§2)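 Parasites cultured in human O+ erythrocytes in RPMI-HEPES pH 7.4 with hypoxanthine, NaHCO3, gentamicin and 0.5% Albumax II under 1% O2/4% CO2 at 37 °C. Synchronised to rings with heparin plus sorbitol. Set up at 1% parasitaemia and 1% haematocrit with 10x compound added. Cultured 90 h to next-cycle trophozoites. Stained with 10 µg/mL ethidium bromide for 1 h, washed, parasitaemia counted by flow cytometry with GFP gating.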

[3] = Selectivity index, ratio of CC50 for human HepG2 cells in presence of 10% FBS to MIC for Mycobacterium tuberculosis H37Rv ATCC 25618; assay type: toxicity; conditions: read-out: Selectivity Index
[4] = tested on: Mycobacterium tuberculosis; test: Antimycobacterial activity against Mycobacterium tuberculosis H37Rv ATCC 25618 after 7 days by resazurin dye based assay; assay type: functional; conditions: H37Rv ATCC 25618, 168 h
Method in brief: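 H37Rv grown at 37 °C in 7H9 with 10% ADC, 0.5% glycerol and 0.02% tyloxapol. Compounds serially diluted in water, 0 to 10 µM, in triplicate. Culture adjusted to OD600 0.001 and incubated 7 days at 37 °C. Resazurin (0.05% w/v) added for 4-24 h and fluorescence read at 590 nm. MIC is the lowest concentration giving complete growth inhibition versus untreated. Rifampicin served as control.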

[5] = Cytotoxicity against human HepG2 cells after 24 hrs in presence of 10% FBS by resazurin dye based assay; assay type: cell-based
Method in brief: as §1, with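 “10%” for “1%”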

[6] = Selectivity index, ratio of CC50 for human HepG2 cells in presence of 1% FBS to MIC for Mycobacterium tuberculosis H37Rv ATCC 25618; assay type: toxicity; conditions: read-out: Selectivity Index
[7] = Selectivity index, ratio of CC50 for human HepG2 cells in presence of 10% FBS to IC50 for CQ-sensitive GFP-fused Plasmodium falciparum D10; assay type: toxicity; conditions: read-out: Ratio IC50
[8] = Selectivity index, ratio of CC50 for human HepG2 cells in presence of 1% FBS to IC50 for CQ-sensitive GFP-fused Plasmodium falciparum D10; assay type: toxicity; conditions: read-out: Ratio IC50
[9] = Selectivity index, ratio of CC50 for human HepG2 cells in presence of 10% FBS to IC50 for drug-resistant GFP-fused Plasmodium falciparum D10; assay type: toxicity; conditions: read-out: Ratio IC50
Plasmodium falciparum [10] = test: Growth inhibition of […] GFP-fused Plasmodium falciparum D10 after 90 hrs by ethidium bromide staining based flow cytometry; assay type: functional, organism-based; conditions: D10, 90 h; method in brief: as §2
[11] = Selectivity index, ratio of CC50 for human HepG2 cells in presence of 1% FBS to IC50 for drug-resistant GFP-fused Plasmodium falciparum D10; assay type: toxicity; conditions: read-out: Ratio IC50

Row | Structure (SMILES) | CC50 at 24 h [1] [nM] | IC50 (Plasmodium falciparum [2]) [nM] | selectivity ratio [3] | MIC [4] [µM] | CC50 at 24 h [5] [nM] | selectivity ratio [6] | selectivity ratio [7] | selectivity ratio [8] | selectivity ratio [9] | IC50 (Plasmodium falciparum [10]) [nM] | selectivity ratio [11]
1 | Fc1ccc(Cl)c2c1[I+]c1ccccc1-2 | 930 | > 1000 | 10 | 0.27 | 2720 | 3.4 | – | – | – | – | –
2 | Cc1cccc2c1-c1cccc(Cl)c1[I+]2 | 60.1 | 110 | 1.8 | 0.27 | 486 | 0.22 | 5.1 | 0.63 | – | – | –
3 | FC(F)(F)Oc1cccc2c1-c1ccccc1[I+]2 | 50.3 | 130 | 0.99 | 0.25 | 251 | 0.21 | 1.9 | 0.39 | – | – | –
4 | COc1ccc(Cl)c2c1[I+]c1ccccc1-2 | 150 | 130 | 0.44 | 0.51 | 224 | 0.31 | 1.75 | 1.2 | – | – | –
5 | Fc1cccc2c1-c1c(Cl)cccc1[I+]2 | 392 | > 1000 | 0.8 | 1 | 833 | 0.38 | < 0.83 | – | – | – | –
6 | Clc1ccc(Cl)c2c1[I+]c1ccccc1-2 | 894 | > 1000 | 3.7 | 0.5 | 1850 | 1.8 | – | – | – | – | –
7 | FC(F)(F)c1cccc2c1-c1ccccc1[I+]2 | 23.6 | 130 | 0.36 | 0.26 | 94.7 | 0.09 | 0.72 | 0.18 | 0.7 | 140 | 0.18
8 | Fc1cccc2c1-c1c(F)cccc1[I+]2 | 88.6 | 840 | 0.58 | 0.28 | 161 | 0.32 | 0.19 | 0.11 | – | – | –
9 | Fc1cccc2c1-c1cccc(Cl)c1[I+]2 | 52.4 | 190 | 1.4 | 0.27 | 386 | 0.19 | 2.1 | 0.28 | – | – | –
10 | Cc1ccc(Cl)c2c1[I+]c1ccccc1-2 | 93 | 110 | 2.8 | 0.13 | 349 | 0.74 | 3.1 | 0.82 | – | – | –
11 | Clc1cccc2c1[I+]c1cccc(Cl)c1-2 | 84.6 | 360 | 2.1 | 0.26 | 544 | 0.32 | 1.5 | 0.23 | – | – | –
12 | CO[C@H]1/C=C/O[C@@]2(C)Oc3c(C)c(O)c4c(O)c(c(/C=N/N5CCN(C)CC5)c(O)c4c3C2=O)NC(=O)/C(C)=C\C=C\[C@H](C)[C@H](O)[C@@H](C)[C@@H](O)[C@@H](C)[C@H](OC(C)=O)[C@@H]1C [RIFAMPIN] | – | – | – | 0.3 to 0.61 (≈ 0.247 to 0.502 µg/mL) | – | – | – | – | – | – | –
